According to ChEMBL document CHEMBL1156185, “A class of 3S-2-aminoacyltetrahydro-beta-carboline-3-carboxylic acids: their facile synthesis, inhibition for platelet activation, and high in vivo anti-thrombotic potency” (J Med Chem, 2010):
Structures can show the parent of a compound that is named as a salt.

How the values were obtained:
[1] = Antiplatelet aggregation activity against platelet-activating factor-induced pig platelet aggregation after 5 mins by aggregometer; assay type: functional, cell-based; settings: Sus scrofa
Summary of the method: (§1)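 Pig blood from six pigs was spun at 1000 rpm for 10 min to give PRP, then at 1500g for 10 min to give PPP. PRP was adjusted to 2 × 10⁸ platelets/mL with autologous PPP. Test agent or NS was added at final 100 µM–1 nM. Agonists were at final concentrations of ADP 10 µM, AA 350 µM, PAF 0.1 µM and thrombin 0.1 U/mL. Light-transmission peak was read at 37 °C over 5 min, in sextuplicate. IC50 was taken from the concentration–inhibition curve.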

[2] = Antiplatelet aggregation activity against arachidonic acid-induced pig platelet aggregation after 5 mins by aggregometer; assay type: functional, cell-based; settings: Sus scrofa; summary of the method: as §1
[3] = Antiplatelet aggregation activity against ADP-induced pig platelet aggregation after 5 mins by aggregometer; assay type: functional, cell-based; settings: Sus scrofa; summary of the method: as §1
[4] = Antiplatelet aggregation activity against thrombin-induced pig platelet aggregation after 5 mins by aggregometer; assay type: functional, cell-based; settings: Sus scrofa; summary of the method: as §1
Platelet [5] = experiment: Ratio of IC50 for arachidonic acid-induced pig platelet aggregation to IC50 for ADP-induced pig platelet aggregation; assay type: functional, Sus scrofa
Summary of the method: (§2)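 Fold ratios of IC50 values. Each IC50 came from pig PRP (2 × 10⁸ platelets/mL) light-transmission aggregometry at 37 °C for 5 min, in sextuplicate, with final ADP 10 µM, AA 350 µM, PAF 0.1 µM or thrombin 0.1 U/mL.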

Platelet [6] = experiment: Ratio of IC50 for platelet-activating factor-induced pig platelet aggregation to IC50 for ADP-induced pig platelet aggregation; assay type: functional, Sus scrofa; summary of the method: as §2
Platelet [7] = experiment: Ratio of IC50 for thrombin-induced pig platelet aggregation to IC50 for ADP-induced pig platelet aggregation; assay type: functional, Sus scrofa; summary of the method: as §2
Platelet [8] = experiment: Ratio of TCCA IC50 to compound IC50 for ADP-induced pig platelet aggregation; assay type: functional, Sus scrofa; summary of the method: as §2
Rattus norvegicus [9] = experiment: Antithrombotic activity in Wistar rat arterioveinos cannula model assessed as reduction of thrombus weight at 100 nmol/kg, iv; assay type: functional
Summary of the method: (§3)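 Male Wistar rats, 250–300 g. Agents were dissolved in NS and kept on ice. Heparin sodium was injected into a thread-containing polyethylene cannula, then NS or agent was injected intravenously. The cannula joined the right carotid artery to the left jugular vein, and blood flowed through it for 15 min. Wet thrombus weight on the thread was recorded as mean ± SD, n = 12.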

[10] = Antiplatelet aggregation activity against collagen-induced platelet; assay type: functional, cell-based
Rattus norvegicus [11] = experiment: Antithrombotic activity in Wistar rat arterioveinos cannula model assessed as reduction of thrombus weight at 10 nmol/kg, iv; assay type: functional; summary of the method: as §3
Rattus norvegicus [12] = experiment: Antithrombotic activity in Wistar rat arterioveinos cannula model assessed as reduction of thrombus weight at 1 nmol/kg, iv; assay type: functional; summary of the method: as §3
Rattus norvegicus [13] = experiment: Antithrombotic activity in Wistar rat arterioveinos cannula model assessed as reduction of thrombus weight at 100 nmol/kg, po; assay type: functional
Summary of the method: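 Male Wistar rats received agent in NS, or NS alone, orally. Blood then passed from the right carotid artery to the left jugular vein through a thread-containing polyethylene cannula for 15 min. Wet thrombus weight was reported as mean ± SD, n = 12.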

Row | SMILES | IC50 [1] | IC50 [2] | IC50 [3] | IC50 [4] | Ratio IC50 (Platelet [5]) | Ratio IC50 (Platelet [6]) | Ratio IC50 (Platelet [7]) | Ratio IC50 (Platelet [8]) | Thrombus weight (Rattus norvegicus [9]) | IC50 [10] | Activity (Rattus norvegicus [11]) | Activity (Rattus norvegicus [12]) | Activity (Rattus norvegicus [13])
1 | N=C(N)NCCC[C@H](N)C(=O)N1Cc2[nH]c3ccccc3c2C[C@H]1C(=O)O | 18.2 nM | 27.5 nM | 9.47 nM | 29.7 nM | 2.9 | 1.9 | 3.1 | 74 | 16.68 mg | – | – | – | –
2 | N[C@@H](CCC(=O)O)C(=O)N1Cc2[nH]c3ccccc3c2C[C@H]1C(=O)O | 14.8 nM | 29.6 nM | 10.2 nM | 30.9 nM | 2.9 | 1.4 | 3 | 68 | 16.6 mg | – | – | – | –
3 | C[C@H](N)C(=O)N1Cc2[nH]c3ccccc3c2C[C@H]1C(=O)O | 13.6 nM | 24.6 nM | 6.71 nM | 27.4 nM | 3.7 | 2 | 4.1 | 104 | 14.61 mg | – | – | – | –
4 | NCCCC[C@H](N)C(=O)N1Cc2[nH]c3ccccc3c2C[C@H]1C(=O)O | 17 nM | 30.1 nM | 11.1 nM | 33.4 nM | 2.7 | 1.5 | 3 | 63 | 16.54 mg | – | – | – | –
5 | CC(C)[C@H](N)C(=O)N1Cc2[nH]c3ccccc3c2C[C@H]1C(=O)O | 17.7 nM | 27.3 nM | 7.8 nM | 32.5 nM | 3.5 | 2.3 | 4.2 | 90 | 18.56 mg | – | – | – | –
6 | NC(=O)CC[C@H](N)C(=O)N1Cc2[nH]c3ccccc3c2C[C@H]1C(=O)O | 17.2 nM | 28.2 nM | 7.7 nM | 30.1 nM | 3.7 | 2.2 | 3.9 | 91 | 17.3 mg | – | – | – | –
7 | N[C@@H](CO)C(=O)N1Cc2[nH]c3ccccc3c2C[C@H]1C(=O)O | 16.1 nM | 26.2 nM | 8.66 nM | 30.8 nM | 3 | 1.9 | 3.6 | 81 | 16.25 mg | – | – | – | –
8 | N[C@@H](Cc1c[nH]c2ccccc12)C(=O)N1Cc2[nH]c3ccccc3c2C[C@H]1C(=O)O | 16.8 nM | 27.9 nM | 10.4 nM | 29.6 nM | 2.7 | 1.6 | 2.8 | 67 | 18.43 mg | – | – | – | –
9 | Cc1nccc2c1[nH]c1cc(O)ccc12 [HARMOL HYDROCHLORIDE] | – | – | – | – | – | – | – | – | – | > 130 µM | – | – | –
10 | N[C@@H](Cc1cnc[nH]1)C(=O)N1Cc2[nH]c3ccccc3c2C[C@H]1C(=O)O | 15.5 nM | 24.9 nM | 7.31 nM | 29 nM | 3.4 | 2.1 | 4 | 96 | 15.89 mg | – | – | – | –
11 | CC[C@H](C)[C@H](N)C(=O)N1Cc2[nH]c3ccccc3c2C[C@H]1C(=O)O | 12.6 nM | 23.9 nM | 6.56 nM | 27 nM | 3.6 | 1.9 | 4.1 | 107 | 13.74 mg | – | 18.12 mg | 25.43 mg | 13.88 mg
12 | c1ccc2c(c1)[nH]c1cnccc12 [NORHARMANE] | – | – | – | – | – | – | – | – | – | > 130 µM | – | – | –
13 | Cc1nccc2c1[nH]c1ccccc12 [HARMAN] | – | – | – | – | – | – | – | – | – | > 130 µM | – | – | –
14 | CC1=NCCc2c1[nH]c1cc(O)ccc21 [HARMALOL] | – | – | – | – | – | – | – | – | – | > 130 µM | – | – | –
